Source: PubChem BioAssay (several laboratories)
T cell modulator – T cell immune modulators affecting CD8 T cell-vesicle binding; 2C CD8+ T cell-vesicle binding, flow cytometry; stronger effect = lower value; response (vesicle binding), % at 7 µM; 330,000 tested, 0.068% active;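 active = response, share of CD8 T cells binding vesicles, and their 90th percentile fluorescence all below set limits, cut at about 80% in these data, passing the limit was not always enough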;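 also: values below 100% mean blocked vesicle binding to the CD8+ T cells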
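Benchmarks: naked versus QL9-loaded vesicles / Assay system: purified 2C TCR transgenic mouse naive CD8+ T cells / Technique: high-throughput flow cytometry with anti-B7-1 and anti-CD8 staining / Timing: Cell–vesicle co-incubation 1.5 h at 37 °C, staining 20 min on ice / Read-out: percent CD8+ FL2 mean versus row control / Probe or stimulus: QL9-loaded Drosophila micro-vesicles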
MEKK2wt PB1 HTS – raises or lowers MEK5 binding to wildtype human MEKK2 PB1 domain. Q9Y2U5. bead flow cytometry, Alexa488-MEK5 binding to MEKK2 WT; actives lie on both sides. binding response (% of control), % at 10 µM. 290,000 tested, 1.1% active; in the data active = binding response below about 67% or above about 130%
MEKK2mut PB1 HTS – signal of MEK5 binding to mutant human MEKK2 PB1 domain; bead flow cytometry, Alexa488-MEK5 binding to MEKK2 mutant; percent response, % at 10 µM; 290,000 tested, 0.35% active; AID 1530; in the data active = percent response above about 24%, passing the limit was not always enough
MEKK3 PB1 HTS – MEKK3-MEK5 PB1 interaction, increase or decrease; Q99759; bead-based flow cytometry, Alexa488-MEK5 binding to MEKK3; actives lie on both sides; 0 = blocked by unlabeled MEK5, 100 = vehicle; binding response (% of control), % at 10 µM; 290,000 tested, 1.4% active;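 active = binding response more than 3 SD above or below the average of its plate-row segment, actives on both sides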;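 also: Alexa488 bead fluorescence after subtracting the streptavidin-only scavenger bead signal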
UCH37 DUB inh – blocks the human deubiquitinase UCH37 | inhibition, % (concentration not given with the values) | 330,000 tested, 0.33% active | Q9Y5K5 | purified proteasome/UCH37, Ub-AMC cleavage fluorescence;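 active = mean inhibition over replicate wells above about 20%, limit read from the data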;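 also: 0% = compound-free wells with enzyme and 100% = wells lacking proteasome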
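System: Proteasome-associated human UCH37 deubiquitinase; Input: 0.15 nM proteasome in added enzyme buffer; Also added: Ub-AMC substrate from 1 µM stock; Incubation: 30 min compound-proteasome preincubation then 25 min substrate reaction, room temperature; Detection: fluorescence, ex 355 nm, em 460 nm; Read-out: % inhibition of Ub-AMC cleavage fluorescence; Benchmarks: no-proteasome and no-compound wells.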
Rce1 inhib – inhibitors of yeast Ras-converting enzyme. yeast membranes, quenched prenylated peptide cleavage fluorescence. calls only. 290,000 tested, 0.27% active. AID 2563;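 active = fall in fluorescence gain of 50% or more versus controls, with final raw signal at or below 3038400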;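 also: plate controls were neutral control wells for no effect and wells lacking membranes for full effect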
Target sequence (Q03530 whole entry, looked up): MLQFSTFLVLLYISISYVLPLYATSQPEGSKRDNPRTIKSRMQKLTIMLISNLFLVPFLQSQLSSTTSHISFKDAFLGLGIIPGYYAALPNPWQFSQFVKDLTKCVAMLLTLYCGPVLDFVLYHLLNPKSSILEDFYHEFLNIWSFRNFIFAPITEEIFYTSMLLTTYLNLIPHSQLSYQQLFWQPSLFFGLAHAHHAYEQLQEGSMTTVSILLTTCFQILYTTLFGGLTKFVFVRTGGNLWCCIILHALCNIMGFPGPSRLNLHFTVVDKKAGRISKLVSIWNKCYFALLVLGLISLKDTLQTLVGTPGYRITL
MEKK2wt confirm – raises or lowers MEK5 binding to wildtype human MEKK2, retest; shares compounds with MEKK3 PB1 HTS; bead flow cytometry, Alexa488-MEK5 binding to MEKK2 WT; actives lie on both sides; binding response (% of control), % at 10 µM; 5,900 tested, 2.4% active; in the data active = binding response below about 16% or above about 210%; inactive = in between
MEKK2mut-MEK5 – signal of MEK5 binding to mutant human MEKK2, retest | shares compounds with MEKK3 PB1 HTS | bead flow cytometry, Alexa488-MEK5 binding to MEKK2 mutant | percent response, % at 10 µM | 5,900 tested, 2% active | AID 1893; in the data active = percent response mostly above about 71%, no sharp cut-off; inactive = mostly below about 38%;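 also: higher means compound restores mutant binding toward wildtype level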
MEKK3 confirm – confirmation of inhibitors of MEK5 binding to human MEKK3; shares compounds with MEKK3 PB1 HTS; bead flow cytometry, Alexa488-MEK5 binding to MEKK3; stronger effect = lower value; binding response (% of control), % at 10 µM; 5,900 tested, 1.8% active;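 active = binding response below 72% of control, or above a set upper limit, though filed actives all read lower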;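 also: 100% = DMSO only wells and 0% = binding blocked by excess unlabeled MEK5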
* marks the source's active call; other numbers are inactive results; [ ] = another dose, or the depositor's remark. This is a sample that favours compounds with a hit; in the whole collection about 2.5% have one here.

Screening CON=C(CS(=O)c1ccc(Br)cc1)c1ccc(OC)cc1 (stereo not given) returned UCH37 DUB inh 2.
`Cc1cc(C=NN2CCN(C)CC2)c(C)n1-c1ccccc1F` gave UCH37 DUB inh 3.
For COC(=O)CCC(=O)OC1(C)C(=O)C2=CN(Cc3ccco3)C(c3ccc(OC)cc3)=CC2=C(Br)C1=O (stereo not given) the results were T cell modulator 437, MEKK2wt PB1 HTS 86, MEKK2mut PB1 HTS -4, MEKK3 PB1 HTS 85 and Rce1 inhib inactive.
Cc1cccc(C)c1NC(=S)N(C)CCc1ccccn1 was read as T cell modulator 218, MEKK2wt PB1 HTS 103, MEKK2mut PB1 HTS 0, MEKK3 PB1 HTS 129*, UCH37 DUB inh 0, Rce1 inhib inactive, MEKK2wt confirm 105, MEKK2mut-MEK5 1 and MEKK3 confirm 101.
For C=C1CCN([C@H](C(=O)NCc2ccc(Cl)cc2)C(C)C)S(=O)(=O)c2ccccc21 the results were T cell modulator 669, MEKK2wt PB1 HTS 96, MEKK2mut PB1 HTS -3, MEKK3 PB1 HTS 80*[inhibitor], UCH37 DUB inh 1, MEKK2wt confirm 95, MEKK2mut-MEK5 -5 and MEKK3 confirm 97.
COc1cc(C=Nn2nnnc2N)ccc1OCc1ccc(F)cc1 was read as UCH37 DUB inh -62.
COc1ccccc1-c1ccc(SCc2cccc(F)c2)nn1 was read as T cell modulator 225, MEKK2wt PB1 HTS 97, MEKK2mut PB1 HTS -3, MEKK3 PB1 HTS 101 and Rce1 inhib inactive.
`COC(=O)C1=C(C)NC2=C(C(=O)CC(c3cccs3)C2)C1c1ccsc1` (stereo not given) gave T cell modulator 260, MEKK2wt PB1 HTS 99, MEKK2mut PB1 HTS -2, MEKK3 PB1 HTS 101 and Rce1 inhib inactive.
`COc1ccc(NC(=O)C(c2cc3c(cc2[N+](=O)[O-])OCO3)N2CCN(C=O)CC2)cc1` (stereo not given) gave T cell modulator inactive, MEKK2wt PB1 HTS 3.0*[inhibitor], MEKK2mut PB1 HTS -12, MEKK3 PB1 HTS 2.0*[inhibitor], UCH37 DUB inh -1, Rce1 inhib inactive, MEKK2wt confirm 101, MEKK2mut-MEK5 6 and MEKK3 confirm 104.
Screening CCOC(=O)N/N=C/c1cn(CCCOc2ccccc2)c2ccccc12 returned T cell modulator 201, MEKK2wt PB1 HTS 100, MEKK2mut PB1 HTS -1, MEKK3 PB1 HTS 140*, Rce1 inhib inactive, MEKK2wt confirm 93, MEKK2mut-MEK5 -4 and MEKK3 confirm 99.
CCN(CC)C(=O)C(=O)NN=Cc1ccc(Cl)cc1Cl was read as UCH37 DUB inh 5.
For CC(=NNC(=O)c1n[nH]c2c1CCC2)c1ccco1 the results were UCH37 DUB inh 3.
Screening CCCCN1CCc2c1nc1ccc(Br)cc1c2N returned T cell modulator 409, MEKK2wt PB1 HTS 147*, MEKK2mut PB1 HTS 17, MEKK3 PB1 HTS 106, UCH37 DUB inh 10, Rce1 inhib inactive, MEKK2wt confirm 148, MEKK2mut-MEK5 27 and MEKK3 confirm 110.
